Experimental data published in paper PMC3228886 (Journal of medicinal chemistry, 2011).
Counter-ions that a name gives are not always drawn.

What was measured:
[1] = Water solubility; format: physicochemical
[2] = target: human TLR2 (Homo sapiens, UniProt O60603); assay: TLR2-specific NF-κB induction reporter gene assay; format: cell-based; details: for TLR2-agonistic activity (in words): TLR2-specific reporter gene assay
How it was run: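 HEK-Blue reporter cells carry stably expressed secreted alkaline phosphatase under NF-κB promoters, inducible by TLR2 agonists. Cells were seeded at ~10⁵ cells/mL and grown to confluency, then stimulated for 12 h with serially diluted test compound. Supernatant sAP was read spectrophotometrically at 620 nm using an alkaline phosphatase-specific chromogen in the detection medium. Samples were run in quadruplicate, reported as means with standard deviations.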

[3] = test system: human blood; details: ex vivo human blood models; cited from earlier work
[4] = test system: rabbit; details: rabbit models; cited from earlier work
[5] = test system: murine models of immunization; details: cited from earlier work

human TLR2, sequence (O60603 21-784): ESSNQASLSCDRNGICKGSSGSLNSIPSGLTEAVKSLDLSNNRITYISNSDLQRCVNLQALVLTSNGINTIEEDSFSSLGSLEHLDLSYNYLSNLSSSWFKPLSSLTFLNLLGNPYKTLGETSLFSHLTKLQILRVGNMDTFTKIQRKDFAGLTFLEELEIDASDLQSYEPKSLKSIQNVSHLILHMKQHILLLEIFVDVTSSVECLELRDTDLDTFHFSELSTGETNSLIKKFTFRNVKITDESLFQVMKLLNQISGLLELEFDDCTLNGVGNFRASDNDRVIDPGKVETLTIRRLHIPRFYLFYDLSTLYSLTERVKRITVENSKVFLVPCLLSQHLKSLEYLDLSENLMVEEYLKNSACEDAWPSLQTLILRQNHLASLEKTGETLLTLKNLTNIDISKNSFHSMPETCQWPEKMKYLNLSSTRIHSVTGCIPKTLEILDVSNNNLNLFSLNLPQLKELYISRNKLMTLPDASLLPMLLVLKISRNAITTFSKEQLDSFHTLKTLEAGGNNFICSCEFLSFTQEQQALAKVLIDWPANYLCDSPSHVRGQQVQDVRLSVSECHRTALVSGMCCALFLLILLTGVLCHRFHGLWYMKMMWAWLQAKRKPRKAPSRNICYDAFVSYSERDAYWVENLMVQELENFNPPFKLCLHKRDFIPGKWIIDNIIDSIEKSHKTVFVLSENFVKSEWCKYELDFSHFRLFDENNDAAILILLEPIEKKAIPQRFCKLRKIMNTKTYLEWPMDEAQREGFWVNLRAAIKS
human TLR2, sequence (Q9Y2C9 32-796 partner): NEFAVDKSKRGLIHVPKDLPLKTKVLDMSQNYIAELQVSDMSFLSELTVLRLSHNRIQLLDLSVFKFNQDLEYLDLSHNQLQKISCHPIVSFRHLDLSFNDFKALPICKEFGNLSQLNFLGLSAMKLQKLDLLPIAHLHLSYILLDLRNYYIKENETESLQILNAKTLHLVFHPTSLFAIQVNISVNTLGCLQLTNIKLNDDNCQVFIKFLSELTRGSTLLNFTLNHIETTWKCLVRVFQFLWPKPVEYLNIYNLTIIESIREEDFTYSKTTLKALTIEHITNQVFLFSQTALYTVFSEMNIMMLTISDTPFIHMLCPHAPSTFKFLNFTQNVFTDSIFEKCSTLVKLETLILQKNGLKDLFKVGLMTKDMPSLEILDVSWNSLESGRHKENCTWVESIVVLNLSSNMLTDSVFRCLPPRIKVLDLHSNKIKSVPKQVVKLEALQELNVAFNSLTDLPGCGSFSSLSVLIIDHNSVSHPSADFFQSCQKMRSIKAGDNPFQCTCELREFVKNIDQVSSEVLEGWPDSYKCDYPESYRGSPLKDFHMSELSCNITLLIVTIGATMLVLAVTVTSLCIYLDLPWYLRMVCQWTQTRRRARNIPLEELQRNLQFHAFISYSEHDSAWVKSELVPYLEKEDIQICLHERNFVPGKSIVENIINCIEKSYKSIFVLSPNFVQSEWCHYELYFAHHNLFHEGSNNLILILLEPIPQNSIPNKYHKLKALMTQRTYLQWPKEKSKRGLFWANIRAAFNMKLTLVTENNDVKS

SMILES	TLR2-agonistic activity (in words) [2]	other results
CCCCCCCCCCCCCCCC(=O)OC[C@H](CSC[C@H](N)C(=O)NCC(=O)OC(C)C)OC(=O)CCCCCCCCCCCCCCC [Compound 7]	highly active	Water solubility [1]: not water-soluble
CCCCC/C=C\C/C=C\CCCCCCCC(=O)OC[C@H](CSC[C@H](N)C(=O)NCC(=O)OC(C)C)OC(=O)CCCCCCC/C=C\C/C=C\CCCCC [Compound 8]	highly active	Water solubility [1]: not water-soluble
CC/C=C\C/C=C\C/C=C\CCCCCCCC(=O)OC[C@H](CSC[C@H](N)C(=O)NCC(=O)OC(C)C)OC(=O)CCCCCCC/C=C\C/C=C\C/C=C\CC [Compound 9]	highly active	Water solubility [1]: not water-soluble
CCCCCCCCCCCCCCCC(=O)OC[C@H](CSC[C@H](NC(=O)CC[C@H](N)C(=O)O)C(=O)NCC(=O)OC(C)C)OC(=O)CCCCCCCCCCCCCCC [Compound 11]	virtually inactive	
CCCCCCCCCCCC(=O)OC[C@H](CSC[C@H](N)C(=O)N[C@@H](CO)C(=O)O)OC(=O)CCCCCCCCCCC [Compound 17]	lower in activity than the parent PAM2CS compound	
CCCCCCCCCCCCCC(=O)OC[C@H](CSC[C@H](N)C(=O)N[C@@H](CO)C(=O)O)OC(=O)CCCCCCCCCCCCC [Compound 18]	lower in activity than the parent PAM2CS compound	
CCCCCCCCCCCCCCCCCC(=O)OC[C@H](CSC[C@H](N)C(=O)N[C@@H](CO)C(=O)O)OC(=O)CCCCCCCCCCCCCCCCC [Compound 19]	lower in activity than the parent PAM2CS compound	
CCOCCOCCOCCCNCC(=O)OC[C@H](CSC[C@H](N)C(=O)N[C@@H](CO)C(=O)O)OC(=O)CNCCCOCCOCCOCC [Compound 24]	inactive	
CCCCCCCCCCCCCCCC(=O)OC[C@@H](O)CSC[C@H](N)C(=O)N[C@@H](CO)C(=O)O [Compound 35]	unexpectedly active	
CCCCCCCCCCCCCCCC(=O)O[C@H](CO)CSC[C@H](N)C(=O)N[C@@H](CO)C(=O)O [Compound 38]	unexpectedly active	
CCCCCCCCCCCCCCCC(=O)OCCSC[C@H](N)C(=O)N[C@@H](CO)C(=O)OC [Compound 44, 2-(((R)-2-amino-3-(((S)-3-hydroxy-1-methoxy-1-oxopropan-2-yl)amino)-3-oxopropyl)thio)ethyl palmitate, trifluoroacetate]	quite active	Water solubility [1]: water-soluble; EC50 [2]: 5.45 nM
CCCCCCCCCCCCCCCC(=O)OCCCSC[C@H](N)C(=O)N[C@@H](CO)C(=O)OC [Compound 47, 3-(((R)-2-amino-3-(((S)-3-hydroxy-1-methoxy-1-oxopropan-2-yl)amino)-3-oxopropyl)thio)propyl palmitate, trifluoroacetate]	completely inactive	
CCCCCCCCCCCCCCCCOC(=O)CSC[C@H](N)C(=O)N[C@@H](CO)C(=O)OC [Compound 50, (S)-methyl 2-((R)-2-amino-3-((2-(hexadecyloxy)-2-oxoethyl)thio)propanamido)-3-hydroxypropanoate, trifluoroacetate]	virtually bereft of activity	
CCCCCCCCCCCCCCCCOC(=O)CCSC[C@H](N)C(=O)N[C@@H](CO)C(=O)OC [Compound 53, (S)-methyl 2-((R)-2-amino-3-((3-(hexadecyloxy)-3-oxopropyl)thio)propanamido)-3-hydroxypropanoate, trifluoroacetate]	virtually bereft of activity	
CCCCCCCCCCCCCCCC(=O)OC[C@H](CSC(C)(C)[C@@H](N)C(=O)N[C@@H](CO)C(=O)OC)OC(=O)CCCCCCCCCCCCCCC [Compound 59]	inactive	
CCCCCCCCCCCCCCCC(=O)OC[C@H](CSC(C)(C)[C@H](N)C(=O)N[C@@H](CO)C(=O)O)OC(=O)CCCCCCCCCCCCCCC [Compound 64]	inactive	
CCCCCCCCCCCCCCCC(=O)OC[C@H](CSCC[C@H](N)C(=O)N[C@@H](CO)C(=O)O)OC(=O)CCCCCCCCCCCCCCC [Compound 69]	inactive	
CCCCCCCCCCCCCCCC(=O)OC[C@H](CSCCC(=O)N[C@@H](CO)C(=O)OC)OC(=O)CCCCCCCCCCCCCCC [Compound 74]	inactive	
CCCCCCCCCCCCCCCC(=O)OCC(CSC[C@H](N)C(=O)N[C@@H](CO)C(=O)O)OC(=O)CCCCCCCCCCCCCCC (stereo partly drawn) [PAM2CS, S-[2,3-bis(palmitoyloxy)-(2RS)-propyl]-R-cysteinyl-S-serine]		Pro-inflammatory activity [3]: devoid of any detectable pro-inflammatory activity; Local reactogenicity and pyrogenicity [4]: devoid; Adjuvanticity [5]: potently adjuvantic
